From ChEMBL document CHEMBL2010770, “Dimeric 3,5-bis(benzylidene)-4-piperidones: a novel cluster of tumour-selective cytotoxins possessing multidrug-resistant properties” (Eur J Med Chem, 2012)
pIC50: −log10 of the molar value. Activity calls are given as the source filed them. No cut-off for these calls is given here.

Assays:
[1] = tested on: HCT-116; experiment: Cell cycle arrest in human HCT116 cells assessed as accumulation at G0/G1 phase at 16 uM after 48 hrs using propidium iodide staining by flow cytometry (reference value: 92.07%); type: functional
[2] = tested on: HCT-116; experiment: Cell cycle arrest in human HCT116 cells assessed as accumulation at S phase at 16 uM after 48 hrs using propidium iodide staining by flow cytometry (reference value: 3.19%); type: functional
[3] = tested on: HCT-116; experiment: Cell cycle arrest in human HCT116 cells assessed as accumulation at G2/M phase at 16 uM after 48 hrs using propidium iodide staining by flow cytometry (reference value: 4.75%); type: functional
[4] = Cytotoxicity against human HPLF cells after 48 hrs; type: cell-based
Summary of the method: (§1)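 Cells were exposed to a dose range for 48 h, following a literature method. CC50 was read from the dose–response curve.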

[5] = tested on: COLO 205; experiment: Cytotoxicity against human COLO205 cells; type: functional, cell-based
Summary of the method: (§2)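 Human colon cancer and leukaemia line panel. Compounds tested from 10^-4 to 10^-8 M, and IC50 values determined.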

[6] = tested on: HCC 2998; experiment: Cytotoxicity against human HCC2998 cells; type: functional, cell-based; summary of the method: as §2
[7] = tested on: HCT-116; experiment: Cytotoxicity against human HCT116 cells; type: functional, cell-based; summary of the method: as §2
[8] = tested on: HCT-15; experiment: Cytotoxicity against human HCT15 cells; type: functional, cell-based; summary of the method: as §2
[9] = tested on: HT-29; experiment: Cytotoxicity against human HT-29 cells; type: functional, cell-based; summary of the method: as §2
[10] = tested on: KM12; experiment: Cytotoxicity against human KM12 cells; type: functional, cell-based; summary of the method: as §2
[11] = tested on: SW-620; experiment: Cytotoxicity against human SW620 cells; type: functional, cell-based; summary of the method: as §2
[12] = tested on: HL-60(TB); experiment: Cytotoxicity against human HL-60(TB) cells; type: functional, cell-based; summary of the method: as §2
[13] = tested on: K562; experiment: Cytotoxicity against human K562 cells; type: functional, cell-based; summary of the method: as §2
[14] = tested on: RPMI-8226; experiment: Cytotoxicity against human RPMI8226 cells; type: functional, cell-based; summary of the method: as §2
[15] = tested on: HSC-2; experiment: Induction of apoptosis in human HSC2 cells assessed as formation of internucleosomal DNA fragmentation at up to 0.8 uM after 6 hrs; type: functional, cell-based
[16] = tested on: HL-60; experiment: Induction of apoptosis in human HL60 cells assessed as formation of internucleosomal DNA fragmentation at up to 0.8 uM after 6 hrs; type: functional, cell-based
[17] = tested on: HSC-2; experiment: Induction of apoptosis in human HSC2 cells assessed as formation of internucleosomal DNA fragmentation at up to 0.8 uM after 24 hrs; type: functional, cell-based
[18] = tested on: HL-60; experiment: Induction of apoptosis in human HL60 cells assessed as formation of internucleosomal DNA fragmentation at up to 0.8 uM after 24 hrs; type: functional, cell-based
[19] = tested on: HL-60; experiment: Induction of apoptosis in human HL60 cells assessed as increase of PARP1 cleavage at 0.2 uM after 6 hrs by Western blot analysis; type: functional, cell-based
Summary of the method: (§3)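 HSC-2 cells were treated at 0.4 µM and HL-60 cells at 0.2 µM. Cells were washed in ice-cold PBS and lysed in HEPES pH 7.4/Triton X-100 buffer with phosphatase and protease inhibitors. Lysates were run on 8% SDS-PAGE and transferred to PVDF. Blots were blocked in 5% milk and probed with anti-cleaved PARP1 and anti-β-actin, then HRP-conjugated secondary antibodies.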

[20] = tested on: HSC-2; experiment: Induction of apoptosis in human HSC2 cells assessed as increase of PARP1 cleavage at 0.4 uM after 12 hrs by Western blot analysis; type: functional, cell-based; summary of the method: as §3
[21] = tested on: HSC-2; experiment: Induction of apoptosis in human HSC2 cells assessed as increase of caspase-3 activation using DEVD-pnitroanilide as substrate after 6 hrs; type: functional, cell-based
Summary of the method: (§4)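 HSC-2 and HL-60 cells were exposed for up to 6 h and then lysed. Lysates were mixed with DEVD-p-nitroanilide and incubated at 37 °C for 2 h. Released p-nitroanilide was read at 405 nm.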

[22] = tested on: HL-60; experiment: Induction of apoptosis in human HL60 cells assessed as increase of caspase-3 activation using DEVD-pnitroanilide as substrate after 6 hrs; type: functional, cell-based; summary of the method: as §4
[23] = tested on: HCT-116; experiment: Cell cycle arrest in human HCT116 cells assessed as accumulation at G0/G1 phase at 1 uM after 48 hrs using propidium iodide staining by flow cytometry (reference value: 92.07%); type: functional
[24] = tested on: HCT-116; experiment: Cell cycle arrest in human HCT116 cells assessed as accumulation at S phase at 1 uM after 48 hrs using propidium iodide staining by flow cytometry (reference value: 3.19%); type: functional
[25] = tested on: HCT-116; experiment: Cell cycle arrest in human HCT116 cells assessed as accumulation at G2/M phase at 1 uM after 48 hrs using propidium iodide staining by flow cytometry (reference value: 4.75%); type: functional
[26] = molecular target: T1, ATP-dependent translocase ABCB1 (Homo sapiens, UniProt P08183); experiment: Inhibition of human MDR1-mediated multidrug resistant in mouse L5178Y cells at 4 uM treated 10 mins before rhodamine 123 challenge measured after 20 mins relative to control; type: cell-based
T1 sequence (P08183 whole entry): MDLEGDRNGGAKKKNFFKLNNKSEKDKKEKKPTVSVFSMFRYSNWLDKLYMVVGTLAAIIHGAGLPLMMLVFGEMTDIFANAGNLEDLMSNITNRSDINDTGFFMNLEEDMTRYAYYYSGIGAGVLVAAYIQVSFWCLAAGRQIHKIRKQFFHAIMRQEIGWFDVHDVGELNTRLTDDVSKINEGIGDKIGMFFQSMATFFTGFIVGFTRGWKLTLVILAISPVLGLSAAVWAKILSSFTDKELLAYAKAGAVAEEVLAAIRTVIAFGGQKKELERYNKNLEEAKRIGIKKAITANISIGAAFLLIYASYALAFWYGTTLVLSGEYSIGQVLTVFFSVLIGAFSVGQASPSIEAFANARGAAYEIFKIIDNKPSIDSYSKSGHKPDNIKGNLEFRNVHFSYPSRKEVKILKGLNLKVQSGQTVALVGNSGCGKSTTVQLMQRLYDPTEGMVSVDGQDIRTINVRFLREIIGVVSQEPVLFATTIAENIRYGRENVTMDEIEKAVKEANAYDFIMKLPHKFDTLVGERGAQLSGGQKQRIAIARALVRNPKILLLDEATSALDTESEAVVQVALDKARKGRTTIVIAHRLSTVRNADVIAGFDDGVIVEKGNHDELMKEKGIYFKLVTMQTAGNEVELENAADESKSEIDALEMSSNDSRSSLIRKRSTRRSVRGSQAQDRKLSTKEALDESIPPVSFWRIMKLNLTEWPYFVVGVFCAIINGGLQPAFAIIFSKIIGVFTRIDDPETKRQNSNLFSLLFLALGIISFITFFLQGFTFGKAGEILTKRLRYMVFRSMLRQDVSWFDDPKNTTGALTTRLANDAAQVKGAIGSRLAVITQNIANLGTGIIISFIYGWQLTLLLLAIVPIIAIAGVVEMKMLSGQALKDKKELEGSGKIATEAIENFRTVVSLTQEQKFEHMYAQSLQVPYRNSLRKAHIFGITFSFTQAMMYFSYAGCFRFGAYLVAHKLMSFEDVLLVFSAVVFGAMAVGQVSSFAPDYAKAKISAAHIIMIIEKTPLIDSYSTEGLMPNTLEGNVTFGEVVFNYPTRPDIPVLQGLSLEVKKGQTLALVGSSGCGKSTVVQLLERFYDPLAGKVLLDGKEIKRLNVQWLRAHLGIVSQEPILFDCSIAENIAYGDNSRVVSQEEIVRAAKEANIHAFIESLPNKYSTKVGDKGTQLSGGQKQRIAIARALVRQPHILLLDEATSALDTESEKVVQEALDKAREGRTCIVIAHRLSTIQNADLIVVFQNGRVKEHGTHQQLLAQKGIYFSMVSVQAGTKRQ
Summary of the method: (§5)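 Compounds in DMSO were added at room temperature to mdr1-transfected and parental L5178Y cells. After 10 min, rhodamine 123 was added, followed by 20 min at 37 °C. Cellular rhodamine fluorescence was measured and expressed as fluorescence activity ratio (FAR); FAR >1 indicates MDR reversal.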

[27] = molecular target: T1, ATP-dependent translocase ABCB1; experiment: Inhibition of human MDR1-mediated multidrug resistant in mouse L5178Y cells at 40 uM treated 10 mins before rhodamine 123 challenge measured after 20 mins relative to control; type: cell-based; summary of the method: as §5
[28] = tested on: MOLT-4; experiment: Growth inhibition of human Molt4/C8 cells; type: functional, cell-based
[29] = tested on: CCRF-CEM; experiment: Growth inhibition of human CEM cells; type: functional, cell-based
[30] = tested on: L1210; experiment: Growth inhibition of mouse L1210 cells; type: functional, cell-based
[31] = tested on: HSC-2; experiment: Cytotoxicity against human HSC2 cells after 48 hrs; type: functional; conditions: HSC-2, 48 h
Summary of the method: (§6)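 Human HSC-2, HSC-3, HSC-4 squamous carcinoma and HL-60 promyelocytic leukaemia cells incubated with compound for 48 h. CC50, the concentration killing 50% of cells, read from a dose–response curve.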

[32] = tested on: HSC-2; experiment: Selectivity index, ratio of CC50 for human normal cells to CC50 for human HSC2 cells; type: functional
[33] = tested on: HSC-3; experiment: Cytotoxicity against human HSC3 cells after 48 hrs; type: functional; conditions: HSC-3, 48 h; summary of the method: as §6
[34] = tested on: HSC-3; experiment: Selectivity index, ratio of CC50 for human normal cells to CC50 for human HSC3 cells; type: functional
[35] = tested on: HSC-4; experiment: Cytotoxicity against human HSC4 cells after 48 hrs; type: functional; conditions: HSC-4, 48 h; summary of the method: as §6
[36] = tested on: HSC-4; experiment: Selectivity index, ratio of CC50 for human normal cells to CC50 for human HSC4 cells; type: functional
[37] = tested on: HL-60; experiment: Cytotoxicity against human HL60 cells after 48 hrs; type: functional; conditions: HL-60, 48 h; summary of the method: as §6
[38] = tested on: HL-60; experiment: Selectivity index, ratio of CC50 for human normal cells to CC50 for human HL60 cells; type: functional
[39] = Cytotoxicity against human HGF cells after 48 hrs; type: cell-based; summary of the method: as §1

## COc1cc(/C=C/C(=O)CC(=O)/C=C/c2ccc(O)c(OC)c2)ccc1O [CURCUMIN]
[1]
  Activity: 48.97%
[2]
  Activity: 5.62%
[3]
  Activity: 45.42%

## O=C1/C(=C/c2ccccc2)CN(C(=O)CC(=O)N2C/C(=C\c3ccccc3)C(=O)/C(=C/c3ccccc3)C2)C/C1=C\c1ccccc1
[4]
  CC50 at 48 h: 1300 nM
[5]
  pIC50: 6.80
[6]
  pIC50: 6.77
[7]
  pIC50: 7.52
[8]
  pIC50: 6.77
[9]
  pIC50: 7.30
[10]
  pIC50: 6.89
[11]
  pIC50: 7.30
[12]
  pIC50: 6.54
[13]
  pIC50: 7.30
[14]
  pIC50: 6.89
[15]
  Activity: inactive
[16]
  Activity: Active
[17]
  Activity: Active
[18]
  Activity: Active
[19]
  Activity: Active
[20]
  Activity: Active
[21]
  Activity: Active
[22]
  Activity: Active
[23]
  Activity: 31.54%
[24]
  Activity: 43.46%
[25]
  Activity: 25.01%
[26]
  Ratio: 35.3
[27]
  Ratio: 53.3
[28]
  growth inhibition (GI): Active
[29]
  growth inhibition (GI): Active
[30]
  growth inhibition (GI): Active
[31]
  CC50: 50 nM
[32]
  Ratio: 18.4
[33]
  CC50: 46 nM
[34]
  Ratio: 20
[35]
  CC50: 84 nM
[36]
  Ratio: 11
[37]
  CC50: 46 nM
[38]
  Ratio: 20
[39]
  CC50 at 48 h: 1100 nM
